Compound activity from PubChem BioAssay.
Apaf1 inhib: inhibitors of human Apaf-1 apoptosome. O14727. reconstituted apoptosome caspase-3 activity, DEVD-Rh110 fluorescence. inhibition, % at 20 µM. 330,000 tested, 0.71% active; active = inhibition of at least 40% at 20 µM;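 also: plate controls were DMSO wells for no effect and DEVD-CHO caspase inhibitor wells for full effect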
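Material: biochemical Apaf-1 apoptosome reconstitution. Medium: Hepes buffer, pH 7.5. Also added: cytochrome c activation, bis-DEVD rhodamine 110 substrate. Timing: 30 min compound preincubation, 50 min activation, room temperature. Measured by: rhodamine 110 fluorescence at Ex 480/Em 540 nm.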
GSTO1 inh: GSTO1 inhibition, counter-screen for RBBP9 inhibitors. inhibition, % at 5.96 µM. recombinant GSTO1, activity-based probe fluorescence polarization. 300,000 tested, 1.1% active;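 active = inhibition above the campaign mean inhibition plus 3 SD, cut at about 35% in these data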;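 also: 0% = GSTO1-1 with DMSO and 100% = wells lacking GSTO1-1 enzyme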
TDP2 absorb: TDP2 (human) inhibition, absorbance primary screen | inhibition, % at 12.8 µM | recombinant TDP2, T5PNP hydrolysis, p-nitrophenol absorbance 415 nm | 370,000 tested, 0.34% active | AID 720702 | O95551;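 active = inhibition above the mean of all tested compounds plus 3 SD, set per campaign, cut at about 25% in these data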;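 also: 0% = DMSO with enzyme and 100% = buffer with substrate but no TDP2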
Target sequence (O95551 whole entry, looked up): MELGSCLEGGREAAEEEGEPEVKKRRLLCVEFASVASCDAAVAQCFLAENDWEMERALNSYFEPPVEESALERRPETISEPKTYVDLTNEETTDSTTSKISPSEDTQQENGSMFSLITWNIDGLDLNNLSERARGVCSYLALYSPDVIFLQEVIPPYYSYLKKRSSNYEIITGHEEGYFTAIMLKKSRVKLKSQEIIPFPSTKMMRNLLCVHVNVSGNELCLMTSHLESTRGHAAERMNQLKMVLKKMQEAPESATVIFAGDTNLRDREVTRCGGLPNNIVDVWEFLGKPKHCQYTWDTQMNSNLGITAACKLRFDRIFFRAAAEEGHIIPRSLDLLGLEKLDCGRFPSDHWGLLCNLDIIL
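Material: recombinant human TDP2; quantity: TDP2 enzyme at 120 nM final; medium: Tris-HCl pH 7.5 with MgCl2; compound: single concentration, 12.8 µM nominal, with 1% DMSO; incubation: 2 h enzyme incubation at 37 °C; signal: epi absorbance; measure: percent inhibition; benchmarks: high control without enzyme, low control DMSO plus TDP2; repeats: singlicate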
PRMT1 FP inh: blocks human protein arginine methyltransferase 1; Q99873; recombinant PRMT1, activity-based probe fluorescence polarization; inhibition, % at 2.79 µM; 370,000 tested, 1.3% active;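 active = inhibition above about 21% made by adding two undisclosed values, limit read from the data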
PAD4 inh: PAD4 (human) enzyme inhibition; recombinant PAD4, RCA probe fluorescence polarization; 330,000 tested, 0.41% active; inhibition, % at 6.36 µM; Q9UM07;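 active = percent inhibition above a cutoff equal to the mean of all tested compounds plus 3 SD, cut at about 15% in these data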;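 also: 0% = PAD4 with RCA probe and DMSO and 100% = probe without PAD4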
Numbers without * were called inactive; x = no result shown; + = active, no number. Rows were chosen to be rich in hits. Some 2.6% of all compounds tested hit in one or more screens of this group.

SMILES	Apaf1 inhib	GSTO1 inh	TDP2 absorb	PRMT1 FP inh	PAD4 inh
O=S1(=O)CC(N2CCCCC2)CN1Cc1cn(Cc2ccc(F)cc2)nn1 (stereo unspecified)	x	x	-5	6	x
O=C(O)CCCNc1cc(N2CCC3(CC2)OCCO3)c2noc3c2c1C(=O)c1ccccc1-3	-11	54*	x	x	18*
COc1ccc(C[C@H]2CN3C(=NC[C@@H]3Cc3ccccc3)N2CCNC(=O)CCC2CCCCC2)cc1	52*	2	-11	1	1
CC(=O)Nc1ccc(S(=O)(=O)N2CCC(NC(=O)C(Cc3ccc(C)cc3)NC(C)=O)CC2)cc1 (stereo unspecified)	4	x	9	-1	x
CCOC(=O)N1CCC2(CC1)C(C#N)=C(N)Oc1n[nH]c(CSc3ccc(C)cc3)c12	13	36*	4	3	-3
O=S1(=O)C=CCN1Cc1cn(Cc2ccc(F)cc2)nn1	x	x	2	-8	x
COc1ccc(C(=O)Nc2ccccc2C(=O)NCCN2CCOCC2)cc1	-4	-3	7	0	1
O=C(COC(=O)c1cccnc1)c1ccc(Cl)c(Cl)c1	5	36*	0	7	-4
Cc1cccc(CSc2nc3c(c(-c4cccs4)c2C#N)CN(C)CC3)c1	8	7	2	0	3
NC(=O)C1Cc2ccccc2CN1C(=O)c1nn(Cc2ccccc2)c(=O)c2ccccc12 (stereo unspecified)	1	x	x	x	-1
COC(=O)[C@@]1(Cc2ccc(F)cc2)[C@H]2c3cc(C(=O)N4CCCC4)n(C)c3C[C@H]2CN1C(=O)c1ccccc1	x	x	-1	2	x
Cc1cccc(NC(=O)CCS(=O)(=O)c2ccccc2)c1C	x	x	-5	1	x
COc1cccc2c1C(=O)c1c(O)c3c(c(O)c1C2=O)CC(O)(C(C)=O)CC3OC1CC(O)C(O)C(C)O1 (stereo unspecified)	x	x	8	+	x
CCc1c(O)nc(SCC(=O)NC(C)(C)C)n(-c2ccccc2)c1=O	-2	2	-10	24*	-4
CCCC1CCC2(CCC(=O)N2CCC#N)CC1 (stereo unspecified)	x	x	8	-2	x
Cc1cc(C(=O)NNC(=O)Nc2ccccc2)no1	4	-8	0	-3	2
O=c1cc(N=Nc2ccc(Cl)cc2)[nH]c(=O)[nH]1	x	47*	12	7	1
Cc1ccc(C2C(C#N)=C(N)Oc3n[nH]c(-c4ccccc4)c32)o1 (stereo unspecified)	x	45*	13	19	-14
COc1ccc2cc1Oc1ccc(cc1)CC1c3c(cc(OC)c4c3Oc3cc5c(cc3O4)CCNC5C2)CCN1C (stereo unspecified)	41*	-11	x	x	-1
C=C1C(=O)[C@]23C[C@H]1CC[C@H]2[C@]1(C)CCC[C@@](C)(C(=O)OC)[C@H]1C[C@@H]3O	x	x	10	24*	x
O=C(NCCCO)Nc1ccc2nc(-c3ccco3)c(-c3ccco3)nc2c1	57*	66*	x	x	7
CC1CN(C(=O)Nc2ccccc2)c2ccccc2-[n+]2ccsc21 (stereo unspecified)	-2	3	5	18	-2
CCNc1nc(NCC)n2c(SCC(=O)Nc3ccccc3)nnc2n1	7	15	11	-1	2
CCCc1ccc(C(=O)/C=C/N(C)C)cc1	2	2	-6	5	0
COc1cccc2c1-c1c(O)cccc1C2=O	3	-1	2	-2	3
SMILES	Apaf1 inhib	GSTO1 inh	TDP2 absorb	PRMT1 FP inh	PAD4 inh
c1ccc(COc2ccc(-c3cc4nc(NCCCn5ccnc5)ccn4n3)cc2)cc1	x	x	0	-4	x
CCS(=O)(=O)c1ccc(O)c(NC(=O)c2ccc(S(=O)(=O)N3CCCCCC3)cc2)c1	4	x	4	7	-2
Cc1ccc2[nH]c3c(c2c1)CN(C(=O)CN1CCN(C(=O)c2ccco2)CC1)CC3	19	7	-1	21*	-10
CCOC(=O)c1sc2ccc(S(=O)(=O)N3CC(C)CC(C)C3)cc2c1N (stereo unspecified)	-7	3	-1	21*	-6
COC(=O)/C(=C(/F)Sc1cc(C)c(O)c(C)c1)C(F)(F)F	9	8	x	x	16*
N#Cc1ccsc1NC(=O)c1ccc2ncsc2c1	x	x	6	22*	x
COC(=O)[C@]12C[C@H](CC(=O)N3CCC(c4ccccc4)CC3)C(=O)N(Cc3ccc(Cl)cc3Cl)C1=C[C@H](C1CCCC1)O[C@@H]2C	x	x	10	4	x
Cc1ccc(C)c(/C=N/Nc2nc3ccccc3c(=O)n2O)c1	-21	-7	6	25*	-1
